RORa activator = activators of human nuclear receptor RORA; P35398; CHO-K1 Gal4-RORA LBD luciferase reporter, luminescence; percent increase over mock-subtracted basal signal; activation, % at 10 µM; 65,000 tested, 1.5% active; AID 560;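 active means activation above the mean of all tested compounds plus 3 SD, cut at about 49% in these data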
Target sequence (P35398 whole entry, looked up, the tested form may be a part): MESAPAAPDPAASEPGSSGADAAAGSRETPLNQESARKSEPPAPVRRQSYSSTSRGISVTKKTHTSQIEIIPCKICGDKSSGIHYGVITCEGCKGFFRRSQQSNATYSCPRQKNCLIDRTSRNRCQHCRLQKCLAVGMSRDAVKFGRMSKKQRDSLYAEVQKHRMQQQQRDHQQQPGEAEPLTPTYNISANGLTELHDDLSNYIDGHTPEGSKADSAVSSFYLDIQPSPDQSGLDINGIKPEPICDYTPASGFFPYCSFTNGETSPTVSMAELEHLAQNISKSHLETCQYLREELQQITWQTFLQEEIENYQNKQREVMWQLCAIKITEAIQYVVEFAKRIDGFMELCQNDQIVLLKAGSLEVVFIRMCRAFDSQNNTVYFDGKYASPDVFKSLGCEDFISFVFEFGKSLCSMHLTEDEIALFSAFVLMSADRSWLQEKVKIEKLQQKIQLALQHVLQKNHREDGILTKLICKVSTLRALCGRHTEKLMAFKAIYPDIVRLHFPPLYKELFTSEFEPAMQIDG
MMP-13 inhibitor = MMP13 (human) collagenase inhibition | P45452 | MMP-13 fTHP FRET cleavage, Mca fluorescence | inhibition, % at 4 µM | 65,000 tested, 0.07% active | AID 570;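 active means inhibition above the mean of compound-free control plate wells plus 3 SD, cut at about 14% in these data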
PKA kinase inh = blocks human protein kinase A activity; inhibition, % at 6 µM; 65,000 tested, 0.1% active; PKA Kemptide phosphorylation, Kinase-Glo ATP luminescence;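 active means inhibition above the screen-wide mean inhibition plus 3 SD, cut at about 21% in these data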
SF1 activator = activates the human nuclear receptor SF-1; Q13285; AID 522; activation, % at 10 µM; CHO-K1 Gal4-SF-1 LBD luciferase reporter; % increase over DMSO SF-1-specific signal; 65,000 tested, 1.9% active;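 active means activation above the mean activation of all tested compounds plus 3 SD, cut at about 50% in these data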
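Material: CHO-K1 cells with Gal4–hSF-1 LBD chimera plus Gal4-driven luciferase / Input: 4,000 CHO-K1 cells per well / Incubation: compound exposure 20 h at 37 °C / Signal: luminescence read 15 min after SteadyLite luciferase reagent, after room-temperature equilibration / Read-out: percent activation versus DMSO / Benchmarks: DMSO negative control and −SF1 background wells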
JNK3 inh = blocks human JNK3 kinase activity; P53779; purified JNK3 kinase activity, HTS; inhibition, % at 8 µM; 60,000 tested, 0.61% active; in the data active means inhibition above about 17%
ROCK2 blocker = blocks human Rho kinase 2 activity; 60,000 tested, 0.35% active; purified ROCK2, Kinase-Glo ATP depletion luminescence; O75116; inhibition, % at 6 µM;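 active means inhibition above the screen-wide mean inhibition plus 3 SD, cut at about 18% in these data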
Large screens that a line does not name were inactive. Only some compounds are listed: those with a hit (about 3.4% of all), similar ones and a draw of the others.

COc1ccc(Nc2ncc3c(n2)CC(c2ccccc2)CC3=O)cc1 (stereo not drawn)	none
CC1(C)Cc2c(sc(NC(=O)c3ccc(Br)o3)c2C#N)CO1	SF1 activator 62.3
CC(=O)C1=C(O)C(=O)N(CCCCCC(=O)O)C1c1ccc(N(C)C)cc1 (stereo not drawn)	none
N#Cc1c(NC(=O)c2ccc(Cn3cc(Br)cn3)o2)sc2c1CCCCCC2	none
c1ccc(CCc2nc(-c3ccccn3)no2)cc1	RORa activator 54
CC(C)Oc1ccc(C2c3c(oc4ccccc4c3=O)C(=O)N2CCCN2CCOCC2)cc1 (stereo not drawn)	none
CC1CCc2nc(NC(=O)Cc3cccs3)sc2C1 (stereo not drawn)	SF1 activator 63.1
Cn1c(SCc2ccc(F)cc2)nnc1-c1cccs1	SF1 activator 51
C=CCn1c(COc2ccc(Cl)cc2)nnc1SCC(=O)N1CC(=O)Nc2ccccc21	none
Cc1ccc2[nH]c(=O)c(C(c3nnnn3CC3CCCO3)N3CCCc4ccccc43)cc2c1 (stereo not drawn)	none
O=C(c1ccc(Cl)s1)N1CCc2ccccc21	SF1 activator 62
COc1ccccc1NC(=O)C(C)NS(=O)(=O)c1ccccc1 (stereo not drawn)	none
Cc1c(-c2nc(N)nc(Nc3ccccc3F)n2)oc2ccccc12	RORa activator 108, SF1 activator 73
CCc1ccc(Nc2cc(=O)n(C3CCCCC3)c(=O)[nH]2)cc1	SF1 activator 51.6
COCC(C)NC(=O)c1noc2c1CCc1cc(OC)ccc1-2 (stereo not drawn)	SF1 activator 67.6
COc1ccc(CNc2ccc3c(c2)nc(C)n3C)cc1	SF1 activator 78.7
CCC(C)NC(=O)c1cn(C)c(=O)c2cc(OC)c(OC)cc12 (stereo not drawn)	none (no result: JNK3 inh, ROCK2 blocker)
Cc1cc(NC(=O)CSC2=Nc3ccccc3C3=NC(Cc4ccccc4)C(=O)N23)n[nH]1 (stereo not drawn)	JNK3 inh 36
CCC(=O)Nc1ccc(NC(=O)c2ccccn2)cn1	RORa activator 65
COCCNC(=O)CCSCc1ccccc1F	none
Cc1ccc(NC(=O)c2cnc3scc(C)n3c2=O)c(C)c1	none
CN1CCc2c(sc3c2C(=O)NC(c2ccco2)N3)C1 (stereo not drawn)	none
CCOC(=O)c1cccc2c1-c1ccccc1/C2=N/O	JNK3 inh 53
COc1ccc(C(C)=O)cc1COC(=O)c1c(C)noc1C	JNK3 inh 24
O=C(Nc1ccc(NC(=O)C2CC2)nc1)c1ccccn1	none (no result: JNK3 inh, ROCK2 blocker)
CCCn1cnc2cc(NCc3ccccn3)ccc21	none
CN(C)/C=C1\N=C(c2ccc3c(c2)OCO3)OC1=O	none (no result: JNK3 inh, ROCK2 blocker)
CC(=O)c1cccc(NC(=O)c2cc(C(C)C)on2)c1	RORa activator 55, SF1 activator 74
CCOC(=O)CCn1nc(-c2ccc(Cl)cc2)cc1N	SF1 activator 70
Cn1c(=O)n(CCc2ccccc2)c(=O)c2c1nc1n2CCCN1c1ccc(F)cc1	none
CCc1ccc(NC(=O)c2cc(C)on2)cc1	none
COc1cccc(C(=O)Nc2ncc3c(n2)CC(c2ccc(OC)cc2OC)CC3=O)c1 (stereo not drawn)	SF1 activator 56.6
CCc1ccc(NC(=O)c2cc(CC(C)C)on2)cc1	none
O=C(CSc1nccn1Cc1ccccc1)Nc1nccs1	RORa activator 57
Cc1c(C(=O)OCC2CCCO2)[nH]c2c1C(=O)CC(c1ccco1)C2 (stereo not drawn)	RORa activator 56
O=C(NCCC(=O)N1CCNC1=O)OCc1ccccc1	none
O=C(CCCOc1ccccc1)Nc1ccncc1	PKA kinase inh 30.2, ROCK2 blocker 33.1
CCS(=O)(=O)Nc1cc(-c2nc3cccnc3s2)ccc1C	SF1 activator 71
CCc1ccc(CNc2ccc3c(c2)ncn3C)cc1	RORa activator 61.1, SF1 activator 69.5
COc1cc(CC(=O)Nc2sccc2C(N)=O)cc(OC)c1OC	JNK3 inh 55.8
CC(C)C(=O)Nc1ccc(NC(=O)c2cccs2)cn1	none
CCC1(CC)C(=O)N=C2c3ccccc3C(=O)N21	none
COc1cc(OC)c(-c2nc3cnccc3n2C)cc1OC	none
Cc1ccc(C)n1Cc1ccc(C(=O)O)cc1	none
COc1ccc(CNc2ccc(-c3ccc(OC)cc3)nn2)cc1	SF1 activator 80.3
CCCCC1CCC(c2nc(-c3cccnc3)no2)CC1 (stereo not drawn)	none
Cn1c(SCc2nc3ccccc3s2)nnc1-c1cccs1	none
COc1cccc(N2CCN(C(=O)c3ccc4nc(N5CCCCC5)sc4c3)CC2)c1	RORa activator 78, SF1 activator 89
O=C1C(C=Nc2ccccc2O)=C(O)c2ccccc21	JNK3 inh 35
O=c1cc(Nc2ccc3c(c2)OCCO3)[nH]c(=O)n1C1CCCCC1	none
CCC(=O)OC1=C2C(=Nc3c(c(=O)n(C)c(=O)n3C)C2c2ccccc2)c2ccccc21 (stereo not drawn)	none
COc1ccc(C(C)=O)cc1COC(=O)c1ccc(OCc2c(C)noc2C)cc1	none
COc1ccc(N2CCN(C(=O)c3ccc4nc(N5CCCCC5)sc4c3)CC2)cc1	RORa activator 68
Cn1c(SCc2ccccc2)nnc1-c1cccs1	RORa activator 50, SF1 activator 57
COc1ccc(-c2cc(C(=O)NC3CCCC3)no2)cc1OC	none
CCOC(=O)C1CCCN(c2nc3ccccc3nc2C(C#N)C(=O)OCCOC)C1 (stereo not drawn)	none
c1ccc2c(c1)oc1c(Nc3ccc(CN4CCOCC4)cc3)ncnc12	SF1 activator 54
O=C(NC1CCCCCC1)c1ccc(N2CCCC2=O)cc1	SF1 activator 54
Cc1ccc(O)c(N=CC2=C(O)c3ccccc3C2=O)c1	none
Cn1c(-c2ccc3ccccc3n2)nc2cnccc21	RORa activator 55, SF1 activator 65
Brc1ccc(-c2cnc(-c3cccs3)o2)cc1	SF1 activator 52
Cc1cc(C(=O)NCc2cccs2)c(C)o1	none
O=C(Nc1nc(-c2ccccn2)cs1)c1ccc(Cl)s1	none
Cc1csc2ncc(C(=O)Nc3ccc4c(c3)OCCO4)c(=O)n12	RORa activator 97
CC1CCCN(c2nc3ccsc3c(=O)s2)C1 (stereo not drawn)	RORa activator 60 (no result: JNK3 inh, ROCK2 blocker)
CCOC(=O)c1[nH]c(C)c(C(=O)Nc2ccccc2C)c1C	RORa activator 81
O=C(Nc1nccs1)c1ccc(Cl)s1	SF1 activator 58
COc1ccc(NCc2ccc(OC)c(OC)c2)cc1	none
Cn1c(SCc2ccccc2)nnc1-c1ccncc1	none
CC1CCCC(C)N1C(=O)c1cc(-c2cccs2)on1 (stereo not drawn)	RORa activator 61
CCOC(=O)N1CCN(CC(=O)Nc2ccc(C)c(Br)c2)CC1	none (no result: JNK3 inh, ROCK2 blocker)

Source: PubChem BioAssay
